This is an account of results in ChEMBL document CHEMBL4219075, “Synthesis and evaluation of novel dolastatin 10 derivatives for versatile conjugations” (Bioorg Med Chem, 2018).

Active and inactive are the calls of the source. The rule behind the calls is not given here. Non-standard residues stand in square brackets, D forms with d. Residues, ends and D or L forms follow the SMILES beside them. *: point of attachment. Dolaproine = CO[C@@H]([C@@H]1CCCN1)[C@@H](C)C(=O)O; Dil = CC[C@H](C)[C@H](NC)[C@@H](CC(=O)O)OC; X1 = C[C@@H](N*)[C@@H](O)c1ccccc1; NMeV = CN[C@H](C(=O)O)C(C)C

The subject of data set [1] is A549. Put plainly: Cytotoxicity against human A549 cells after 2 days by cell titer 96 aqueous one solution based assay. The settings on record: A549, 48 h. In kind it is functional. An outline of the steps:
(§1)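 Cells (DMEM + 10% heat-inactivated FBS for SKOV-3 and A549) seeded at about 5000−50000/well and held overnight at 37°C, 5% CO2. DMSO stocks were diluted into medium with 1% FBS and no folic acid. Compounds at various concentrations were added in triplicate and incubated 2 days. MTS reagent was added for 1–2 h, absorbance read at 490 nm, and percent survival calculated versus untreated wells.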

Data set [2] is filed under the species Sus scrofa. Description: Inhibition of porcine brain tubulin polymerization measured every minute for 60 mins by absorbance spectroscopic analysis. The method in brief:
(§2)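 Fluorescence-based HTS kit assay run with porcine brain tubulin at about 100 µg per well in general tubulin buffer. Compound at 3, 1 or 0.3 µM final, in duplicate, added at the start. Run at 37°C for 60 min, reading OD 360 nm (emission 450 nm) each minute. Polymerization compared with buffer-treated tubulin.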

The subject of data set [3] is L1210. Put plainly: Cytotoxicity against mouse L1210 cells after 2 days by cell titer 96 aqueous one solution based assay. The data set is classed as functional. The settings on record: L1210, 48 h. An outline of the steps:
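Mouse L1210 leukemia cells in RPMI-1640 + 10% heat-inactivated FBS were seeded at about 5000−50000/well and incubated overnight at 37°C, 5% CO2. Compounds were diluted in RPMI with 1% FBS and no folic acid, added at various concentrations in triplicate, and incubated 2 days. MTS was added for 1–2 h, A490 read, and survival expressed relative to untreated controls.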

Data set [4] can be described thus: Permeability of the compound at 200 umol/L after 5 hrs by PAMPA. The settings on record: read-out: permeability. The data set is classed as ADME. The method in brief:
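Compound solution in the donor (receiver-plate) wells; 20% MeOH in PBS in the pre-coated filter-plate wells. The assembly was incubated 5 h at room temperature. Donor and acceptor concentrations were measured by LC-MS. Permeability was calculated from filter area 0.3 cm², donor 0.32 mL, acceptor 0.2 mL, t = 18,000 s and equilibrium concentration.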
In general terms: PAMPA measures passive passage across an artificial lipid membrane.

Data set [5] concerns SK-OV-3. Put plainly: Cytotoxicity against human SKOV3 cells after 2 days by cell titer 96 aqueous one solution based assay. The data set is classed as functional. The settings on record: SK-OV-3, 48 h. An outline of the steps: as §1
The nature of data set [6]: Ratio of IC50 for human SKOV3 cells to IC50 for porcine brain tubulin polymerization.
Data set [7] is filed under the species Sus scrofa. Description: Inhibition of porcine brain tubulin polymerization at 0.3 to 3 uM measured every minute for 60 mins by absorbance spectroscopic analysis. An outline of the steps: as §2

In the case of `CC[C@H](C)[C@@H]([C@@H](CC(=O)N1CCC[C@H]1[C@H](OC)[C@@H](C)C(=O)N[C@@H](Cc1ccccc1)c1nc(C(=O)NCCc2ccc(O)cc2)cs1)OC)N(C)C(=O)[C@@H](NC(=O)[C@H](C(C)C)N(C)C)C(C)C`, the figures for the concentration for half-maximal inhibition (IC50) in data set [1], in data set [3] and in data set [5] were 1.3 nM, 5.6 nM and 0.37 nM, respectively. For the same compound, in data set [2], the inhibition result was “Active”. Moreover, the Papp at 5 h, 200 µM in data set [4] was found to be 0.36 ×10⁻⁶ cm/s.
For the compound `CC[C@H](C)[C@@H]([C@@H](CC(=O)N1CCC[C@H]1[C@H](OC)[C@@H](C)C(=O)N[C@@H](Cc1ccccc1)c1nc(C(=O)N(C)CCN)cs1)OC)N(C)C(=O)[C@@H](NC(=O)[C@H](C(C)C)N(C)C)C(C)C`, the IC50 (as a rule, the concentration needed to halve the response being measured) turned out to be 0.81 nM in data set [1], 12 nM in data set [3] and 0.56 nM in data set [5]. For the same compound, in data set [2], the inhibition entry is “Active”. In addition, the Papp at 5 h, 200 µM in data set [4] was 0.072 ×10⁻⁶ cm/s.
On to `CC[C@H](C)[C@@H]([C@@H](CC(=O)N1CCC[C@H]1[C@H](OC)[C@@H](C)C(=O)N[C@@H](Cc1ccccc1)c1nc(C(=O)N(C)CCS)cs1)OC)N(C)C(=O)[C@@H](NC(=O)[C@H](C(C)C)N(C)C)C(C)C`, for which the IC50 came to 1.2 nM in data set [1], 7 nM in data set [3] and 1.1 nM in data set [5]. For the same compound, the inhibition entry in data set [2] was “Active”. Also, the Papp at 5 h, 200 µM in data set [4] was 1.1 ×10⁻⁶ cm/s.
Regarding `CC[C@H](C)[C@@H]([C@@H](CC(=O)N1CCC[C@H]1[C@H](OC)[C@@H](C)C(=O)N[C@@H](Cc1ccccc1)c1nc(C(=O)NCCS)cs1)OC)N(C)C(=O)[C@@H](NC(=O)[C@H](C(C)C)N(C)C)C(C)C`, the IC50 in data set [1] amounted to 1.9 nM; in data set [3], 31 nM; in data set [5], 0.44 nM. In data set [2], the inhibition result was “Active”. Also, the Papp at 5 h, 200 µM in data set [4] was determined as 1.1 ×10⁻⁶ cm/s.
Regarding `CC[C@H](C)[C@@H]([C@@H](CC(=O)N1CCC[C@H]1[C@H](OC)[C@@H](C)C(=O)N[C@@H](Cc1ccccc1)c1nc(C(=O)OCCN)cs1)OC)N(C)C(=O)[C@@H](NC(=O)[C@H](C(C)C)N(C)C)C(C)C`, the IC50 in data set [1] is 0.83 nM; in data set [3], 29 nM; in data set [5], 0.85 nM. Besides, in data set [2], the inhibition entry was “Active”. Further, in data set [4], the Papp at 5 h, 200 µM was found to be 0.007 ×10⁻⁶ cm/s.
As to `CC[C@H](C)[C@@H]([C@@H](CC(=O)N1CCC[C@H]1[C@H](OC)[C@@H](C)C(=O)N[C@@H](Cc1ccccc1)c1nc(C(=O)N(C)CCNC)cs1)OC)N(C)C(=O)[C@@H](NC(=O)[C@H](C(C)C)N(C)C)C(C)C`, the IC50 in data set [1] stood at 1.9 nM; in data set [3], 14 nM; in data set [5], 0.19 nM. For the same compound, the inhibition entry in data set [2] was “Active”. For the same compound, the Papp at 5 h, 200 µM in data set [4] was less than 0.001 ×10⁻⁶ cm/s.
For `CC[C@H](C)[C@@H]([C@@H](CC(=O)N1CCC[C@H]1[C@H](OC)[C@@H](C)C(=O)N[C@@H](Cc1ccccc1)c1nc(C(=O)OCCO)cs1)OC)N(C)C(=O)[C@@H](NC(=O)[C@H](C(C)C)N(C)C)C(C)C`, the IC50 in data set [1] amounted to 1.8 nM; in data set [3], 4.7 nM; in data set [5] it was 0.086 nM. Also, in data set [2], the inhibition result is “Active”. Besides, in data set [4], the Papp at 5 h, 200 µM worked out at 0.04 ×10⁻⁶ cm/s.
Consider `CC[C@H](C)[C@@H]([C@@H](CC(=O)N1CCC[C@H]1[C@H](OC)[C@@H](C)C(=O)N[C@@H](Cc1ccccc1)c1nc(C(=O)OCCS)cs1)OC)N(C)C(=O)[C@@H](NC(=O)[C@H](C(C)C)N(C)C)C(C)C`, for which the figures for the IC50 in data set [1], in data set [3] and in data set [5] were 6.9 nM, 14 nM and 0.13 nM, respectively. In data set [2], the inhibition entry was “Active”. The Papp at 5 h, 200 µM in data set [4] stood at 0.005 ×10⁻⁶ cm/s.
For `CC[C@H](C)[C@@H]([C@@H](CC(=O)N1CCC[C@H]1[C@H](OC)[C@@H](C)C(=O)N[C@@H](Cc1ccccc1)c1nc(C(=O)NCCN)cs1)OC)N(C)C(=O)[C@@H](NC(=O)[C@H](C(C)C)N(C)C)C(C)C`, the IC50 was more than 10 nM in data set [1], more than 50 nM in data set [3] and more than 10 nM in data set [5]. Also, the “Ratio IC50” value in data set [6] is on record as more than 30. Also, the inhibition entry in data set [7] is “Active”. In addition, the Papp at 5 h, 200 µM in data set [4] amounted to 0.056 ×10⁻⁶ cm/s.
For `CC[C@H](C)[C@@H]([C@@H](CC(=O)N1CCC[C@H]1[C@H](OC)[C@@H](C)C(=O)N[C@@H](Cc1ccccc1)c1nc(C(=O)NCCO)cs1)OC)N(C)C(=O)[C@@H](NC(=O)[C@H](C(C)C)N(C)C)C(C)C`, the IC50 in data set [1] worked out at 1.7 nM; in data set [3], 28 nM; in data set [5] it was 4.7 nM. Moreover, the inhibition result in data set [2] was “Active”. The Papp at 5 h, 200 µM in data set [4] turned out to be 0.02 ×10⁻⁶ cm/s.
On to `CC[C@H](C)[C@@H]([C@@H](CC(=O)N1CCC[C@H]1[C@H](OC)[C@@H](C)C(=O)N[C@@H](Cc1ccccc1)c1nc(C(=O)NCCc2ccc(N)cc2)cs1)OC)N(C)C(=O)[C@@H](NC(=O)[C@H](C(C)C)N(C)C)C(C)C`, for which the figures for the IC50 in data set [1], in data set [3] and in data set [5] were 1.1 nM, 4.1 nM and 0.27 nM, respectively. Further, in data set [6], the “Ratio IC50” value was more than 30. In data set [7], the inhibition result was “Active”. In data set [4], the Papp at 5 h, 200 µM was found to be 0.3 ×10⁻⁶ cm/s.
Take `CCOC(=O)c1csc([C@H](Cc2ccccc2)NC(=O)[C@H](C)[C@@H](OC)[C@@H]2CCCN2C(=O)C[C@@H](OC)[C@H]([C@@H](C)CC)N(C)C(=O)[C@@H](NC(=O)[C@H](C(C)C)N(C)C)C(C)C)n1`: the inhibition result in data set [2] is “Active”. In addition, the Papp at 5 h, 200 µM in data set [4] came to 3.2 ×10⁻⁶ cm/s. This compound gave an IC50 in data set [5] of 0.024 nM.
`CC[C@H](C)[C@@H]([C@@H](CC(=O)N1CCC[C@H]1[C@H](OC)[C@@H](C)C(=O)N[C@@H](Cc1ccccc1)c1nc(C(=O)N(C)CCO)cs1)OC)N(C)C(=O)[C@@H](NC(=O)[C@H](C(C)C)N(C)C)C(C)C`: the IC50 in data set [1] amounted to 1.6 nM; in data set [3] it was 8.5 nM; in data set [5] it was 1.5 nM. The inhibition entry in data set [2] was “Active”. For the same compound, in data set [4], the Papp at 5 h, 200 µM came out at 0.077 ×10⁻⁶ cm/s.
For `CCNC(=O)c1csc([C@H](Cc2ccccc2)NC(=O)[C@H](C)[C@@H](OC)[C@@H]2CCCN2C(=O)C[C@@H](OC)[C@H]([C@@H](C)CC)N(C)C(=O)[C@@H](NC(=O)[C@H](C(C)C)N(C)C)C(C)C)n1` the same measures were 0.74 nM, 6.5 nM, 0.55 nM, “Active” and 1.7 ×10⁻⁶ cm/s.
For `CC[C@H](C)[C@@H]([C@@H](CC(=O)N1CCC[C@H]1[C@H](OC)[C@@H](C)C(=O)N[C@@H](Cc1ccccc1)c1nc(C(=O)NCCNC)cs1)OC)N(C)C(=O)[C@@H](NC(=O)[C@H](C(C)C)N(C)C)C(C)C` the same measures were 9.9 nM, 27 nM, more than 10 nM, “Active” and 0.004 ×10⁻⁶ cm/s.
`CC[C@H](C)[C@@H]([C@@H](CC(=O)N1CCC[C@H]1[C@H](OC)[C@@H](C)C(=O)N[C@H](C)[C@@H](O)c1ccccc1)OC)N(C)C(=O)[C@@H](NC(=O)[C@@H](NC)C(C)C)C(C)C` (H-[NMeV]V[Dil][Dolaproine]-X1): the IC50 came to 1.3 nM in data set [1], 2.1 nM in data set [3] and 0.66 nM in data set [5]. For the same compound, the Papp at 5 h, 200 µM in data set [4] stood at 0.079 ×10⁻⁶ cm/s.
